High-throughput results: PubChem, several laboratories
Casp6 inh: inhibitors of human caspase-6 | P55212 | purified caspase-6, Z-VEID-R110 cleavage fluorescence | inhibition, % at 12.5 µM | 350,000 tested, 0.53% active;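 active means mean inhibition across replicates at least about 35%, with every replicate also reaching that limit, limit read from the data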
NSD2 HMT inh: blocks human histone methyltransferase NSD2; NSD2 peptide methylation, AlphaScreen, 120 min; inhibition, % at 12.5 µM; 310,000 tested, 0.54% active; O96028; AID 743445; in the data active means inhibition above about 50%
UHRF1 MBD2 ctr: human UHRF1 methylated DNA binding inhibitors | UHRF1 binding to methylated oligo, TR-FRET | inhibition, % at 4.4 µM | 370,000 tested, 0.75% active | AID 687016; in the data active means inhibition above about 21%;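 further: UHRF1 SRA domain binding a hemimethylated CpG hairpin DNA probe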
LEDGF integ inh: blocks HIV-1 LEDGF/p75-dependent DNA integration. TR-FRET IN-LEDGF/p75 DNA integration, Eu/Cy5. inhibition, % at 3.7 µM. 370,000 tested, 0.64% active. AID 743269;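 active means inhibition above the screen-wide mean plus 3 SD, cut at about 13% in these data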;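 further: signal is the Cy5 over europium emission ratio at 671 and 618 nm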
TDP2 inh: TDP2 (human) inhibition, absorbance primary screen | O95551 | recombinant TDP2, T5PNP hydrolysis, p-nitrophenol absorbance 415 nm | inhibition, % at 12.8 µM | 370,000 tested, 0.34% active | AID 720702;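 active means inhibition above the mean of all tested compounds plus 3 SD, set per campaign, cut at about 25% in these data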
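System: recombinant human TDP2 / Amount: 120 nM TDP2 per well / Also added: 5 mM T5PNP chromogenic substrate / Doses: 12.8 µM single point, 1% DMSO / Incubation: 2 h at 37 °C / Detection: p-Nitrophenol epi absorbance / Evaluation: % inhibition relative to enzyme-containing and enzyme-free wells / Repeats: singlicate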
MBD2 DNA inh: inhibitors of human MBD2 binding to methylated oligonucleotide; Q9UBB5; TR-FRET; inhibition, % at 4.4 µM; 370,000 tested, 0.31% active; in the data active means inhibition above about 13%
Target sequence (Q9UBB5 whole entry, looked up): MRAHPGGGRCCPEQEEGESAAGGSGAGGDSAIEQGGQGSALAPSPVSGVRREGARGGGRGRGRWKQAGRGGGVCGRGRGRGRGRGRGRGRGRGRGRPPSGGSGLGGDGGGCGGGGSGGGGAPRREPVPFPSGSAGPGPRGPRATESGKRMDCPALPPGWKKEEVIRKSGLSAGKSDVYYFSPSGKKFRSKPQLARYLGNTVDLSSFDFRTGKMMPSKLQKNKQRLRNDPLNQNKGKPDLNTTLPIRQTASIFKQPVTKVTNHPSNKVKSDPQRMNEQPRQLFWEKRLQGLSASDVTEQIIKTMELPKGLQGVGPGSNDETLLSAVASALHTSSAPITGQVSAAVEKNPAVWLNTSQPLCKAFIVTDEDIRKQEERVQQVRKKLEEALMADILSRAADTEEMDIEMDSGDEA
IN multimer act: activates HIV-1 integrase multimerization in LEDGF counter-screen; shares compounds with LEDGF integ inh; TR-FRET HIV-1 integrase multimerization, biochemical; activation, % at 7.7 µM; 2,000 tested, 17% active; AID 1053131; in the data active means activation above about 8.9%
TRFRET interf: optically interferes with TR-FRET readout in LEDGF counter-screen | shares compounds with LEDGF integ inh | TR-FRET optical interference counterscreen, HIV-1 IN multimerization | inhibition, % at 7.7 µM | 2,000 tested, under 10 active;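 active means inhibition above the mean over all tested compounds plus 3 SD, which no compound reached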
IN-LEDGF confirm: confirmation of HIV-1 LEDGF/p75-dependent integration inhibitors | shares compounds with LEDGF integ inh | TR-FRET LEDGF/p75-dependent HIV-1 integration, biochemical | inhibition, % at 3.7 µM | 2,000 tested, 36% active; in the data active means inhibition above about 14%
Each line names hits and unclear results; the compound was inactive in the other large screens (follow-up assays come after a bar, where shown). Sampled rows, rich in hits. Any-hit rate of the full collection: about 1.9%.

O=C(O)c1cc(C(=O)O)c(-c2ccccc2)c(C(=O)O)c1	none (no result: Casp6 inh)
O=C(NCc1ccccn1)C1Nc2ccc(OC(F)(F)F)cc2C2C=CCC12 (configuration not stated)	none (no result: Casp6 inh, NSD2 HMT inh)
O=C(c1ccccc1)c1cccc(NC(=O)c2ccc(Br)o2)c1	LEDGF integ inh 18 (no result: Casp6 inh) | IN multimer act inactive | TRFRET interf inactive | IN-LEDGF confirm inactive
C[C@H]1CN([C@@H](C)CO)C(=O)c2cc(NC(=O)Nc3ccccc3)ccc2O[C@H]1CN(C)Cc1ccc(Oc2ccccc2)cc1	none (no result: NSD2 HMT inh, UHRF1 MBD2 ctr, LEDGF integ inh, TDP2 inh, MBD2 DNA inh)
Cc1ccc(C)c(-n2c3nc(=O)n(C)c(=O)c-3cc3ccccc32)c1	none
O=c1[nH]c(CN2CCc3ccccc32)nc2scc(-c3cccs3)c12	LEDGF integ inh 18 (no result: Casp6 inh) | IN multimer act inactive | TRFRET interf inactive | IN-LEDGF confirm inactive
COc1cccc(=O)c2c(C)n(C)c(C)c12	UHRF1 MBD2 ctr 22, LEDGF integ inh 36 (no result: Casp6 inh) | IN multimer act inactive | TRFRET interf inactive | IN-LEDGF confirm inactive
O=C(c1ccccc1)N1C[C@@H]2[C@H](c3ccccc31)[C@@H](CO)N2Cc1ccccc1F	none (no result: NSD2 HMT inh, UHRF1 MBD2 ctr, LEDGF integ inh, TDP2 inh, MBD2 DNA inh)
CCOc1ccccc1OCC(=O)NNC(=O)Cn1cnc2c1c(=O)n(C)c(=O)n2C	LEDGF integ inh 14 | IN multimer act inactive | TRFRET interf inactive | IN-LEDGF confirm inactive
CC(=O)N1CCN(c2nc(-c3ccco3)c3c(c2C#N)CC(C)(C)SC3)CC1	LEDGF integ inh 22 (no result: Casp6 inh) | IN multimer act inactive | TRFRET interf inactive | IN-LEDGF confirm 19
COc1ccc(Nc2ncc(C(=O)O)c3ccccc23)cc1	none (no result: Casp6 inh)
CCOC(=O)C1=C(O)/C(=C/c2ccc(CNC(=O)C(=O)Nc3ccc(C)cc3)o2)N=C1C	LEDGF integ inh 35.1 (no result: Casp6 inh) | IN multimer act inactive | TRFRET interf inactive | IN-LEDGF confirm inactive
O=C(O)c1cc(-c2ccccc2)nc(-c2ccccc2)c1	LEDGF integ inh 14.6 | IN multimer act inactive | TRFRET interf inactive | IN-LEDGF confirm inactive
CCCC#Cc1cnc2c(c1)C(=O)N([C@H](C)CO)C[C@@H](C)[C@@H](CN(C)C(=O)Cc1cccnc1)O2	none (no result: NSD2 HMT inh, UHRF1 MBD2 ctr, LEDGF integ inh, TDP2 inh, MBD2 DNA inh)
CC1CCN(C(=O)C2CCN(S(=O)(=O)c3cccs3)CC2)CC1	none
CCN=c1scc(C)n1/N=C/c1ccc(O)c(O)c1O	LEDGF integ inh 52 (no result: Casp6 inh, NSD2 HMT inh) | IN multimer act 20 | TRFRET interf inactive | IN-LEDGF confirm 36
COC(=O)CCCC1=CC2=CC(=O)C(C)(OC(=O)c3cccs3)C(=O)C2=CN1Cc1ccco1 (configuration not stated)	Casp6 inh 47, LEDGF integ inh 25 (no result: NSD2 HMT inh) | IN multimer act inactive | TRFRET interf inactive | IN-LEDGF confirm 18
Cc1ccccc1CNC1CCCCC1	none (no result: Casp6 inh)
CC(C)(C)C(=O)Nc1ccc(/C=C/C(=O)c2ccco2)cc1	LEDGF integ inh 34 | IN multimer act inactive | TRFRET interf inactive | IN-LEDGF confirm inactive
COc1ccc(C[C@@H]2CN3C(=NC[C@@H]3C)N2C[C@H](C)NC(=O)CCC2CCCCC2)cc1	LEDGF integ inh 52 (no result: NSD2 HMT inh) | IN multimer act inactive | TRFRET interf inactive | IN-LEDGF confirm inactive
Cc1nc2sc(C(c3ccco3)N3CCN(c4cccc(Cl)c4)CC3)c(O)n2n1 (configuration not stated)	LEDGF integ inh 20 | IN multimer act inactive | TRFRET interf inactive | IN-LEDGF confirm inactive
CCn1c(SCC(=O)OCc2ccccc2)nnc1-c1ccco1	Casp6 inh 57, LEDGF integ inh 19 | IN multimer act inactive | TRFRET interf inactive | IN-LEDGF confirm inactive
